Measured values reported in ChEMBL document CHEMBL4229342, “Synthesis of novel proxyphylline derivatives with dual Anti-Candida albicans and anticancer activity” (Eur J Med Chem, 2018).
pEC50, pIC50: −log10 of the molar value. ≈ marks a conversion by molar mass, not a printed value.

Experiments:
Candida albicans [1] = assay: Growth inhibition of Candida albicans ATCC 90028 at 2 ug/ml incubated for 4 hrs at 35 degC by broth microdilution method relative to control; assay type: functional; conditions: ATCC 90028, 4 h, read-out: GI
Candida albicans [2] = assay: Growth inhibition of Candida albicans ATCC 90028 at 0.5 ug/ml incubated for 18 hrs at 35 degC by broth microdilution method relative to control; assay type: functional; conditions: ATCC 90028, 18 h, read-out: GI
Candida albicans [3] = assay: Fungicidal activity against Candida albicans ATCC 90028 assessed as drug level causing 3 fold reduction in bacterial count after 48 hrs at 35 degC; assay type: functional; conditions: ATCC 90028, 48 h
Candida albicans [4] = assay: Growth inhibition of Candida albicans ATCC 90028 at 16 ug/ml incubated for 18 hrs at 35 degC by broth microdilution method relative to control; assay type: functional; conditions: ATCC 90028, 18 h, read-out: GI
Candida albicans [5] = assay: Growth inhibition of Candida albicans ATCC 90028 at 1 ug/ml incubated for 4 hrs at 35 degC by broth microdilution method relative to control; assay type: functional; conditions: ATCC 90028, 4 h, read-out: GI
Candida albicans [6] = assay: Growth inhibition of Candida albicans ATCC 90028 at 0.0313 ug/ml incubated for 4 hrs at 35 degC by broth microdilution method relative to control; assay type: functional; conditions: ATCC 90028, 4 h, read-out: GI
Vero [7] = assay: Cytotoxicity in African green monkey Vero cells up to 64 ug/ml incubated for 3 to 18 hrs by XTT assay; assay type: cell-based; conditions: chlorocebus sabaeus
Candida albicans [8] = assay: Growth inhibition of Candida albicans ATCC 90028 at 8 ug/ml incubated for 48 hrs at 35 degC by broth microdilution method relative to control; assay type: functional; conditions: ATCC 90028, 48 h, read-out: GI
Candida albicans [9] = assay: Growth inhibition of Candida albicans ATCC 90028 at 16 ug/ml incubated for 48 hrs at 35 degC by broth microdilution method relative to control; assay type: functional; conditions: ATCC 90028, 48 h, read-out: GI
Candida albicans [10] = assay: Growth inhibition of Candida albicans ATCC 90028 at 0.0313 ug/ml incubated for 18 hrs at 35 degC by broth microdilution method relative to control; assay type: functional; conditions: ATCC 90028, 18 h, read-out: GI
Candida albicans [11] = assay: Growth inhibition of Candida albicans ATCC 90028 at 0.25 ug/ml incubated for 18 hrs at 35 degC by broth microdilution method relative to control; assay type: functional; conditions: ATCC 90028, 18 h, read-out: GI
MCF7 [12] = assay: Antiproliferative activity against human MCF7 cells assessed as cell viability at 100 uM after 72 hrs by MTT assay; assay type: functional; conditions: MCF7, 72 h, read-out: Activity
Summary of the method: (§1)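 MTT viability assay in CCRF-CEM and MCF-7 cells after 72 h exposure at 25, 50, 100 and 200 µM. Results are relative to control cells without inhibitor in 0.5% DMSO. Done in triplicate; values are means ± SD of three independent experiments.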

Candida albicans [13] = assay: Growth inhibition of Candida albicans ATCC 90028 at 1 ug/ml incubated for 18 hrs at 35 degC by broth microdilution method relative to control; assay type: functional; conditions: ATCC 90028, 18 h, read-out: GI
Candida albicans [14] = assay: Growth inhibition of Candida albicans ATCC 90028 at 0.0625 ug/ml incubated for 18 hrs at 35 degC by broth microdilution method relative to control; assay type: functional; conditions: ATCC 90028, 18 h, read-out: GI
Candida albicans [15] = assay: Growth inhibition of Candida albicans ATCC 90028 at 0.125 ug/ml incubated for 18 hrs at 35 degC by broth microdilution method relative to control; assay type: functional; conditions: ATCC 90028, 18 h, read-out: GI
MCF7 [16] = assay: Antiproliferative activity against human MCF7 cells assessed as cell viability at 50 uM after 72 hrs by MTT assay; assay type: functional; conditions: MCF7, 72 h, read-out: Activity; summary of the method: as §1
Candida albicans [17] = assay: Growth inhibition of Candida albicans ATCC 90028 at 8 ug/ml incubated for 4 hrs at 35 degC by broth microdilution method relative to control; assay type: functional; conditions: ATCC 90028, 4 h, read-out: GI
CCRF-CEM [18] = assay: Antiproliferative activity against human CCRF-CEM cells assessed as cell viability at 25 uM after 72 hrs by MTT assay; assay type: functional; conditions: read-out: Activity; summary of the method: as §1
Candida albicans [19] = assay: Growth inhibition of Candida albicans ATCC 90028 at 0.0625 ug/ml incubated for 4 hrs at 35 degC by broth microdilution method relative to control; assay type: functional; conditions: ATCC 90028, 4 h, read-out: GI
Candida albicans [20] = assay: Growth inhibition of Candida albicans ATCC 90028 at 0.125 ug/ml incubated for 4 hrs at 35 degC by broth microdilution method relative to control; assay type: functional; conditions: ATCC 90028, 4 h, read-out: GI
Vero [21] = assay: Cytotoxicity in African green monkey Vero cells incubated for 18 hrs by XTT assay; assay type: cell-based; conditions: Chlorocebus sabaeus
MCF7 [22] = assay: Antiproliferative activity against human MCF7 cells assessed as cell viability at 25 uM after 72 hrs by MTT assay; assay type: functional; conditions: MCF7, 72 h, read-out: Activity; summary of the method: as §1
Candida albicans [23] = assay: Growth inhibition of Candida albicans ATCC 90028 at 0.5 ug/ml incubated for 4 hrs at 35 degC by broth microdilution method relative to control; assay type: functional; conditions: ATCC 90028, 4 h, read-out: GI
CCRF-CEM [24] = assay: Antiproliferative activity against human CCRF-CEM cells assessed as cell viability at 200 uM after 72 hrs by MTT assay; assay type: functional; conditions: read-out: Activity; summary of the method: as §1
Candida albicans [25] = assay: Growth inhibition of Candida albicans ATCC 90028 at 4 ug/ml incubated for 18 hrs at 35 degC by broth microdilution method relative to control; assay type: functional; conditions: ATCC 90028, 18 h, read-out: GI
CCRF-CEM [26] = assay: Antiproliferative activity against human CCRF-CEM cells assessed as cell viability at 50 uM after 72 hrs by MTT assay; assay type: functional; conditions: read-out: Activity; summary of the method: as §1
Candida albicans [27] = assay: Fungicidal activity against Candida albicans ATCC 90028 assessed as log reduction in cell viability at 16 ug/ml after 48 hrs at 35 degC; assay type: functional
Summary of the method: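 MFC assay on C. albicans ATCC 90028 following M27-A3, at the molar equivalent of 16 µg/mL. CFU of treated cells were compared with CFU of the untreated inoculum. Activity is given as lg R = lg CFU/mL control − lg CFU/mL treated, and lg R ≥3 was defined as fungicidal. Values are means of two independent experiments.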

CCRF-CEM [28] = assay: Antiproliferative activity against human CCRF-CEM cells assessed as cell viability at 100 uM after 72 hrs by MTT assay; assay type: functional; conditions: read-out: Activity; summary of the method: as §1
Candida albicans [29] = assay: Growth inhibition of Candida albicans ATCC 90028 at 0.25 ug/ml incubated for 4 hrs at 35 degC by broth microdilution method relative to control; assay type: functional; conditions: ATCC 90028, 4 h, read-out: GI
Candida albicans [30] = assay: Growth inhibition of Candida albicans ATCC 90028 at 2 ug/ml incubated for 18 hrs at 35 degC by broth microdilution method relative to control; assay type: functional; conditions: ATCC 90028, 18 h, read-out: GI
Candida albicans [31] = assay: Growth inhibition of Candida albicans ATCC 90028 at 8 ug/ml incubated for 18 hrs at 35 degC by broth microdilution method relative to control; assay type: functional; conditions: ATCC 90028, 18 h, read-out: GI
MCF7 [32] = assay: Antiproliferative activity against human MCF7 cells assessed as cell viability at 200 uM after 72 hrs by MTT assay; assay type: functional; conditions: MCF7, 72 h, read-out: Activity; summary of the method: as §1
CCRF-CEM [33] = assay: Antiproliferative activity against human CCRF-CEM cells after 72 hrs by MTT assay; assay type: functional, cell-based
Summary of the method: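 EC50 was derived from a repeat 72 h MTT assay in CCRF-CEM or MCF-7 cells. It is the concentration killing 50% of tumour cells compared with control cells incubated without inhibitor in 0.5% DMSO.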

SMILES: CC(Cn1cnc2c1c(=O)n(C)c(=O)n2C)OC(=O)N1c2ccccc2C=Cc2ccccc21 (stereo not drawn)
- inhibition of growth at 2 µg/mL (Candida albicans [1]): 99.4%
- inhibition of growth at 0.5 µg/mL (Candida albicans [2]): 99.7%
- MFC (Candida albicans [3]): 35 µM (≈ 16 µg/mL)
- inhibition of growth at 16 µg/mL (Candida albicans [4]): 100%
- inhibition of growth at 1 µg/mL (Candida albicans [5]): 99.3%
- inhibition of growth at 0.0313 µg/mL (Candida albicans [6]): 99.1%
- Activity (Vero [7]): Non-Toxic
- inhibition of growth at 8 µg/mL (Candida albicans [8]): 99.2%
- inhibition of growth at 16 µg/mL (Candida albicans [9]): 100%
- inhibition of growth at 0.0313 µg/mL (Candida albicans [10]): 99.8%
- inhibition of growth at 0.25 µg/mL (Candida albicans [11]): 100%
- viability at 100 µM (MCF7 [12]): 82.5%
- inhibition of growth at 1 µg/mL (Candida albicans [13]): 100%
- inhibition of growth at 0.0625 µg/mL (Candida albicans [14]): 99.9%
- inhibition of growth at 0.125 µg/mL (Candida albicans [15]): 100%
- viability at 50 µM (MCF7 [16]): 98.8%
- inhibition of growth at 8 µg/mL (Candida albicans [17]): 99.2%
- viability at 25 µM (CCRF-CEM [18]): 52.4%
- inhibition of growth at 0.0625 µg/mL (Candida albicans [19]): 99.3%
- inhibition of growth at 0.125 µg/mL (Candida albicans [20]): 99.7%
- pIC50 (Vero [21]): ≤ 3.55
- viability at 25 µM (MCF7 [22]): 93.4%
- inhibition of growth at 0.5 µg/mL (Candida albicans [23]): 99.2%
- viability at 200 µM (CCRF-CEM [24]): 23.4%
- inhibition of growth at 4 µg/mL (Candida albicans [25]): 100%
- viability at 50 µM (CCRF-CEM [26]): 39.3%
- log(activity) (Candida albicans [27]): 8
- viability at 100 µM (CCRF-CEM [28]): 23.9%
- inhibition of growth at 0.25 µg/mL (Candida albicans [29]): 99.2%
- inhibition of growth at 2 µg/mL (Candida albicans [30]): 99.8%
- inhibition of growth at 8 µg/mL (Candida albicans [31]): 99.8%
- viability at 200 µM (MCF7 [32]): 76.5%

SMILES: CC(Cn1cnc2c1c(=O)n(C)c(=O)n2C)OCc1cn(CCCn2cnc3c(Br)c(Br)c(Br)c(Br)c32)nn1 (stereo not drawn)
- inhibition of growth at 2 µg/mL (Candida albicans [1]): 99.2%
- pEC50 (CCRF-CEM [33]): 5.20
- inhibition of growth at 0.5 µg/mL (Candida albicans [2]): 99.6%
- MFC (Candida albicans [3]): 36 µM (≈ 28.6 µg/mL)
- inhibition of growth at 16 µg/mL (Candida albicans [4]): 99.9%
- inhibition of growth at 1 µg/mL (Candida albicans [5]): 99.2%
- Activity (Vero [7]): Non-Toxic
- inhibition of growth at 8 µg/mL (Candida albicans [8]): 99.2%
- inhibition of growth at 16 µg/mL (Candida albicans [9]): 100%
- inhibition of growth at 0.25 µg/mL (Candida albicans [11]): 100%
- viability at 100 µM (MCF7 [12]): 2%
- inhibition of growth at 1 µg/mL (Candida albicans [13]): 100%
- inhibition of growth at 0.0625 µg/mL (Candida albicans [14]): 99.7%
- inhibition of growth at 0.125 µg/mL (Candida albicans [15]): 100%
- viability at 50 µM (MCF7 [16]): 29.7%
- inhibition of growth at 8 µg/mL (Candida albicans [17]): 99%
- viability at 25 µM (CCRF-CEM [18]): 0%
- inhibition of growth at 0.0625 µg/mL (Candida albicans [19]): 99.3%
- inhibition of growth at 0.125 µg/mL (Candida albicans [20]): 99.6%
- pIC50 (Vero [21]): ≤ 3.55
- viability at 25 µM (MCF7 [22]): 74.5%
- inhibition of growth at 0.5 µg/mL (Candida albicans [23]): 99%
- viability at 200 µM (CCRF-CEM [24]): 0%
- inhibition of growth at 4 µg/mL (Candida albicans [25]): 99.9%
- viability at 50 µM (CCRF-CEM [26]): 0%
- log(activity) (Candida albicans [27]): 8
- viability at 100 µM (CCRF-CEM [28]): 0%
- inhibition of growth at 0.25 µg/mL (Candida albicans [29]): 99.6%
- inhibition of growth at 2 µg/mL (Candida albicans [30]): 100%
- inhibition of growth at 8 µg/mL (Candida albicans [31]): 99.9%
- viability at 200 µM (MCF7 [32]): 4.1%
